In brackets after ≈: the same amount, converted by molar mass. Activity calls are given as the source filed them. No cut-off for these calls is given here.
Assays:
[1] = tested on: Mycobacterium tuberculosis; test: Antimycobacterial activity against rifampin-resistant Mycobacterium tuberculosis ATCC 35838; format: functional
Summary of the method: (§1)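 Strain (H37Rv or ATCC single-drug-resistant isolates) grown to late log phase in 7H9 with 0.2% glycerol, 0.05% Tween80, 10% OADC. Cells washed into PBS, passed through 8 μm filter, frozen; CFU titred on 7H11 agar. MABA MIC is the lowest concentration giving ≥90% growth inhibition versus untreated controls.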

[2] = tested on: Mycobacterium tuberculosis; test: Antimycobacterial activity against streptomycin-resistant Mycobacterium tuberculosis ATCC 35820; format: functional; summary of the method: as §1
[3] = tested on: Mycobacterium tuberculosis; test: Antimycobacterial activity against kanamycin-resistant Mycobacterium tuberculosis ATCC 35827; format: functional; summary of the method: as §1
[4] = tested on: Mycobacterium tuberculosis; test: Antimycobacterial activity against isoniazid-resistant Mycobacterium tuberculosis ATCC 35822; format: functional; summary of the method: as §1
[5] = tested on: Mycobacterium tuberculosis; test: Antimycobacterial activity against cycloserine-resistant Mycobacterium tuberculosis ATCC 35826; format: functional; summary of the method: as §1
[6] = tested on: Mycobacterium tuberculosis variant bovis BCG; test: Antimycobacterial activity against Mycobacterium bovis BCG ATCC 35734 at 100 ug/ml after 8 days by microplate Alamar blue assay; format: functional, organism-based
Summary of the method: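 MABA in 7H12 (M. abscessus, M. bovis BCG) or 7H9 (others). Pre-dye incubation: M. abscessus 37 °C 3 days; BCG 37 °C 7 days; M. chelonae 30 °C 3 days; M. marinum 30 °C 5 days; M. avium and M. kansasii 37 °C 6 days. Then 20% Tween80 plus Alamar blue added: 4 h (abscessus), 6 days (chelonae), 1 day (others). Tested at 100 μg/mL.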

Row | SMILES | MIC90 [1] [µg/mL] | MIC90 [2] [µg/mL] | MIC90 [3] [µg/mL] | MIC90 [4] [µg/mL] | MIC90 [5] [µg/mL] | Activity [6]
1 | O=[N+]([O-])c1cn2c(n1)OC[C@@H](OCc1ccc(OC(F)(F)F)cc1)C2 [PRETOMANID] | 0.07 (≈ 0.195 µM) | 0.17 (≈ 0.473 µM) | 0.34 (≈ 0.946 µM) | 0.05 (≈ 0.139 µM) | 0.18 (≈ 0.501 µM) | –
2 | CN[C@@H]1[C@H](O[C@H]2[C@H](O[C@H]3[C@H](O)[C@@H](O)[C@H](N=C(N)N)[C@@H](O)[C@@H]3N=C(N)N)O[C@@H](C)[C@]2(O)C=O)O[C@@H](CO)[C@H](O)[C@H]1O [STREPTOMYCIN] | 0.47 (≈ 0.808 µM) | > 9.31 | 1.48 (≈ 2.54 µM) | 0.56 (≈ 0.963 µM) | 0.53 (≈ 0.911 µM) | –
3 | O=c1cc(-c2ccccc2)c2ccc(Cl)cc2o1 | 45.4 (≈ 177 µM) | 46.9 (≈ 183 µM) | 47.4 (≈ 185 µM) | 76.5 (≈ 298 µM) | 47.3 (≈ 184 µM) | inactive
4 | NC[C@H]1O[C@H](O[C@H]2[C@H](O)[C@@H](O[C@H]3O[C@H](CO)[C@@H](O)[C@H](N)[C@H]3O)[C@H](N)C[C@@H]2N)[C@H](O)[C@@H](O)[C@@H]1O [KANAMYCIN] | 0.73 (≈ 1.51 µM) | 0.76 (≈ 1.57 µM) | > 25 | 0.72 (≈ 1.49 µM) | 1.12 (≈ 2.31 µM) | –
5 | CO[C@H]1/C=C/O[C@@]2(C)Oc3c(C)c(O)c4c(O)c(c(/C=N/N5CCN(C)CC5)c(O)c4c3C2=O)NC(=O)/C(C)=C\C=C\[C@H](C)[C@H](O)[C@@H](C)[C@@H](O)[C@@H](C)[C@H](OC(C)=O)[C@@H]1C [RIFAMPIN] | > 3.29 | 0.09 (≈ 0.109 µM) | 0.02 (≈ 0.0243 µM) | 0.04 (≈ 0.0486 µM) | 0.02 (≈ 0.0243 µM) | –
6 | NNC(=O)c1ccncc1 [ISONIAZID] | 0.03 (≈ 0.219 µM) | 0.03 (≈ 0.219 µM) | 0.07 (≈ 0.51 µM) | > 2.19 | 0.04 (≈ 0.292 µM) | –
7 | O=c1cc(-c2ccccc2)c2cc(Cl)ccc2o1 | – | – | – | – | – | inactive
8 | CCOC(=O)c1c(-c2ccccc2)c2ccc(Cl)cc2oc1=O | 44.7 (≈ 136 µM) | 46.9 (≈ 143 µM) | 43.9 (≈ 134 µM) | 31.7 (≈ 96.4 µM) | 47.3 (≈ 144 µM) | inactive
9 | N[C@@H]1CONC1=O [CYCLOSERINE] | 4.8 (≈ 47 µM) | 4.9 (≈ 48 µM) | 4.9 (≈ 48 µM) | 5 (≈ 49 µM) | > 10.2 | –
10 | CCOC(=O)c1c(-c2ccccc2)c2cc(Cl)ccc2oc1=O | 46.6 (≈ 142 µM) | 49.5 (≈ 151 µM) | > 100 | 44.7 (≈ 136 µM) | > 100 | inactive

Source: ChEMBL document CHEMBL2429835
